SR-BI HDL uptake = inhibitors of mouse SR-BI mediated HDL lipid uptake; Q61009; ldlA[mSR-BI] CHO cells, DiI-HDL uptake fluorescence, 3 h; inhibition, % at 12.5 µM; hit rate 0.96% among 320,000; AID 488896;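 active means mean replicate inhibition of at least 70% and a set share of replicates each scoring 70 or more; inconclusive means meets just one of the two criteria; inactive means fails both criteria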;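 further: 0% = median of neutral control wells and 100% = median of positive control wells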
CDK5 inh = inhibitors of human CDK5/p35 kinase | Q00535+Q15078 | inhibition, % at 10 µM | Recombinant CDK5/p35, ADP-Glo luminescence, 60 min | hit rate 0.01% among 330,000;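 active means highest replicate inhibition of at least 50% and at least 75% of replicates reaching 50%; inconclusive means only one of the two criteria met; inactive means both criteria failed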;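 further: plate controls were DMSO neutral control for no effect and GW8510 at 10 µM for full effect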
SR-BI DiI-HDL act = activators of SR-BI mediated HDL lipid uptake. hit rate 0.096% among 320,000. AID 504775. CHO ldlA[mSR-BI] cells, DiI-HDL uptake fluorescence, 3 h; 100 = double the neutral-control signal. activation, % at 12.5 µM;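 active means mean replicate activation of at least 60% and every replicate at or above 60%; inconclusive means mean or all-replicate condition met, but not both; inactive means mean below 60% and not all replicates reaching 60%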;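 further: 0% = median plate neutral-control signal and 100% = twice that signal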
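material = CHO ldlA[mSR-BI] cells | medium = Ham's F12 with 0.5% BSA, HEPES 25 mM, pH 7.4 | reagent = fluorescent DiI-HDL, 10 µg/mL final | compound dosing = single-point compound dose | incubation = 3 h, 37 °C | measured by = bottom-read fluorescence, 550/595 nm | measure = HDL uptake via cellular fluorescence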
dFosB act-1 = enhances mouse delta FosB homodimer DNA binding; purified delta FosB, TAMRA-CDK5 oligo fluorescence polarization; percent of positive-control signal above neutral wells; activation, % at 25 µM; hit rate 0.99% among 340,000; P13346;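 active means mean activation above about 17%, with every replicate also reaching it, limit read from the data, passing the limit was not always enough; inconclusive means only one of the two conditions met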
Target sequence (P13346 whole entry, looked up): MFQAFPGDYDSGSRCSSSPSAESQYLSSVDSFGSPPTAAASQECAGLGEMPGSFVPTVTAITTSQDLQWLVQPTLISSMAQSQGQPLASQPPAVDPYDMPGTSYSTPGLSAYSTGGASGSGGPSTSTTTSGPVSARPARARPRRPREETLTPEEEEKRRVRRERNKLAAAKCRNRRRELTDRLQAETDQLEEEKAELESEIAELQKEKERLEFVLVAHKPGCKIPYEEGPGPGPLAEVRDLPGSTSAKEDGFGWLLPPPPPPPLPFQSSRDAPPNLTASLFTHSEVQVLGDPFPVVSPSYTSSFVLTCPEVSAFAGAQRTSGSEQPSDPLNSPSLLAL
dFosB act-2 = activators of mouse delta FosB homodimer DNA binding. AID 588690. 2,400 tested, under 10 active. shares compounds with dFosB act-1. activation, % at 24.9 µM. purified delta FosB, TAMRA-CDK5 oligo fluorescence polarization; normalised: neutral wells 0, positive control 100;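 active means highest replicate activation at or above 34% and every replicate reaching that threshold; inconclusive means meets only one of the two criteria; inactive means meets neither criterion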;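 further: higher polarization means more probe DNA bound by delta FosB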
An asterisk follows results filed as active; ? = inconclusive; . = no result given. Hits are enriched below; roughly 2% of the tested compounds scored in any of these assays.

SMILES	SR-BI HDL uptake	CDK5 inh	SR-BI DiI-HDL act	dFosB act-1	dFosB act-2
C/C(=N\NC(=O)c1c(Cl)c(C)nn1C)c1cccc(NC(=O)COc2ccccc2)c1	62	1	-62	29*	-2
O=C(N/C(=C\c1ccccc1)C(=O)N1CCOCC1)c1cccc(Br)c1	-5	-7	5	-4	.
Cc1cc([N+](=O)[O-])c(C)cc1-c1ccc(/C=N/NC(=O)Cn2nnnc2N)o1	1	-8	-1	33*	6
CCOc1ccc(/C=N/NC(=O)c2cc3ccccc3cc2OC)cc1	22	0	-22	19*	2
COc1ccc(C(CCN2CCN(c3ccccc3)CC2)c2c(OC)cc(OC)c3c(-c4ccccc4)cc(=O)oc23)cc1 (stereo not drawn)	-11	0	11	20*	2
Cc1cc(C)cc(NC(=O)COC(=O)c2ccc3c(c2)OCCO3)c1	-7	-1	7	0	.
Cc1cc(C)n(CC(O)Cn2c3ccc(Cl)cc3c3cc(Cl)ccc32)c(=O)n1 (stereo not drawn)	38	0	-38	25*	1
O=C(NCc1ccc2c(c1)OCO2)c1nnc(Cc2ccc(Cl)cc2)o1	-9	0	9	27*	3
COc1cccc(NC(=O)Cn2nc(Cc3cccnc3)c3ccccc3c2=O)c1	1	-2	-1	-7	.
C/C(=N\NC(=O)c1ccc(Cl)cc1)c1cccs1	2	1	-2	-5	.
O=C1COc2ccc(C(=O)COC(=O)c3sc4ccccc4c3Cl)cc2N1	47	-1	-47	94*	5
COc1cccc(C(O)c2nccn2Cc2ccccc2)c1OC (stereo not drawn)	-2	0	2	2	.
O=C(CCc1nc2ccccc2c(=O)[nH]1)NNC(=O)COc1ccccc1Cl	-13	-2	13	56*	1
CC1CN(C(=O)c2cc(Br)c(Br)s2)CC(C)O1 (stereo not drawn)	17	0	-17	4	.
CC1SCC(=O)N(CC(=O)Nc2ccc3c(c2)OCCO3)C1=O (stereo not drawn)	-15	-1	15	3	.
Cc1ccc(N2CC(=O)Nc3c(oc4nc(-c5ccccc5)cc(C)c34)C2=O)cc1	-11	1	11	24*	1
O=C(c1ccccc1SCc1ccccc1)N1CCCCCC1	-16	0	16	7	.
C[C@H]1CN([C@@H](C)CO)C(=O)c2cccc(NC(=O)Nc3ccc(C(F)(F)F)cc3)c2O[C@@H]1CN(C)S(=O)(=O)c1ccccc1	-5	2	5	29*	4
Cc1ccnc(Nc2nc(-c3ccc(O)cc3)cs2)c1	25	0	-25	-2	.
COc1ccc(C(CNC(=O)CCNC(=O)c2ccccc2OC)N2CCCC2)cc1 (stereo not drawn)	-3	-1	3	-4	.
Cc1ccc(NC(=O)c2cc(CC(C)C)nc3ccccc23)cc1	53	-1	-53	-16	.
O=C(NCc1csc(-c2cccs2)n1)Nc1cccc(Cl)c1	-1	0	1	66*	6
CC(=O)Nc1sc(C)c(C)c1C(=O)Nc1ccc(C)cc1	4	-2	-4	-5	.
COc1ccc(S(=O)(=O)NC(C)C(=O)NCc2ccccn2)cc1Cl (stereo not drawn)	-7	2	7	-3	.
COC(=O)c1ccc(COc2ccc(CNCc3ccc(Cl)cc3)cc2)cc1	.	1	.	-6	.
SMILES	SR-BI HDL uptake	CDK5 inh	SR-BI DiI-HDL act	dFosB act-1	dFosB act-2
CNc1nc(N/N=C/c2ccc([N+](=O)[O-])cc2)nc(Nc2ccccc2)n1	51	0	-51	41*	-9
Cc1ccc2[nH]c(=O)c(-c3nc4cc(C)ccn4c3NCc3ccco3)cc2c1	-23	1	23	32*	-5
O=C(CCCN1C(=O)c2ccccc2C1=O)NCCc1ccc(OC(F)F)cc1	3	0	-3	-2	.
COc1ccc(OC)c(-c2csc(N(C)C(=O)c3ccco3)n2)c1	49	1	-49	19*	8
COc1ccc(-c2nnc(SCC(=O)c3cc(C)n(Cc4cccs4)c3C)o2)cc1	-7	1	7	43*	3
O=C(c1cc(-c2cccc(Cl)c2)on1)N1CCN(c2ccc(F)cc2)CC1	-12	1	12	21*	-5

Compound activity as filed in PubChem.
